Source: ChEMBL document CHEMBL1142265, “Discovery of 4-aryl-4H-chromenes as a new series of apoptosis inducers using a cell- and caspase-based HTS assay. Part 5: modifications of the 2- and 3-positions” (Bioorg Med Chem Lett, 2008)

Tests used:
[1] = Inhibition of tubulin polymerization
[2] = tested on: T47D; test: Induction of apoptosis in human T47D cells assessed as caspase activation by HTS assay; type: functional, cell-based
[3] = tested on: T47D; test: Growth inhibition of human T47D cells; type: functional
Summary of the method: (§1)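 GI50 from a cell growth inhibition assay in T47D, HCT116 and SNU398 cells, run in 96-well format following an earlier protocol. Values are means of three or more experiments ± SEM.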

[4] = tested on: SNU-398; test: Induction of apoptosis in human SNU398 cells assessed as caspase activation by HTS assay; type: functional, cell-based
[5] = tested on: HCT-116; test: Growth inhibition of human HCT116 cells; type: functional; summary of the method: as §1
[6] = tested on: HCT-116; test: Induction of apoptosis in human HCT116 cells assessed as caspase activation by HTS assay; type: functional, cell-based
[7] = tested on: SNU-398; test: Growth inhibition of human SNU398 cells; type: functional; summary of the method: as §1

SMILES | IC50 [1] | EC50 [2] | GI50 [3] | EC50 [4] | GI50 [5] | EC50 [6] | GI50 [7]
N#CC1=C(N)Oc2c(ccc3[nH]ccc23)C1c1ccccc1 (stereo unspecified) | 3000 nM | 270 nM |  |  |  |  | 
COc1cc(C2C(C#N)=C(N)Oc3c2ccc2[nH]ccc32)cc(Br)c1OC (stereo unspecified) | 500 nM |  |  |  |  |  | 
CCOC(=O)C1=C(N)Oc2c(ccc3[nH]ccc23)C1c1cc(Br)c(OC)c(OC)c1 (stereo unspecified) |  | 3200 nM | 3300 nM | 2200 nM | 4300 nM | 3000 nM | 1600 nM
COc1cc(C2C(C#N)=C(NC(=O)Nc3ccccc3)Oc3cc(N(C)C)ccc32)cc(Br)c1OC (stereo unspecified) |  | 68 nM |  | 93 nM |  | 84 nM | 
COc1cc(C2C(C#N)=COc3c2ccc2c3ccn2C)cc(Br)c1OC (stereo unspecified) | < 500 nM | 29 nM | 6 nM | 34 nM | 6 nM | 38 nM | 4 nM
COc1cc(C2C(C#N)=COc3c2ccc2[nH]ccc32)cc(Br)c1OC (stereo unspecified) | < 500 nM | 47 nM | 73 nM | 52 nM | 53 nM | 66 nM | 34 nM
CCn1ccc2c3c(ccc21)C(c1cc(Br)c(OC)c(OC)c1)C(C#N)=CO3 (stereo unspecified) |  | 70 nM |  | 87 nM |  | 150 nM | 
COc1cc(C2C(C#N)=COc3cc(N(C)C)ccc32)cc(Br)c1OC (stereo unspecified) |  | 65 nM | 66 nM | 77 nM | 51 nM | 93 nM | 17 nM
COc1cc(C2C(C#N)=C(N3C(=O)CCC3=O)Oc3cc(N(C)C)ccc32)cc(Br)c1OC (stereo unspecified) |  | 250 nM |  | 190 nM |  | 420 nM | 
COC(=O)C1=C(N)Oc2c(ccc3[nH]ccc23)C1c1cc(Br)c(OC)c(OC)c1 (stereo unspecified) |  | 1400 nM |  | 1000 nM |  | 660 nM | 
